# Results: ChEMBL document CHEMBL1151448, “Comparative antianaerobic activities of doripenem determined by MIC and time-kill analysis” (2008)
# Activity calls are given as the source filed them. No cut-off for these calls is given here.
# Assays:
# Bacteroides fragilis [1] = assay: Antimicrobial activity against beta lactamase-positive Bacteroides fragilis isolated from intra-abdominal infection and pelvic inflammatory disease patients after 48 hrs by agar dilution method; assay type: functional
# Method in brief: (§1)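 CLSI agar dilution on brucella blood agar supplemented with laked sheep blood, hemin and vitamin K. Inocula of about 1 × 10^5 CFU/spot were applied by Steers replicator, and plates were incubated 48 h at 35°C in an anaerobic glove box. MIC was the concentration giving marked growth reduction versus the anaerobic control plate. QC strains were included each run, and β-lactamase was detected by Cefinase disk.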
# Bacteroides fragilis [2] = assay: Antimicrobial activity against beta lactamase-positive Bacteroides fragilis isolated from intra-abdominal infection and pelvic inflammatory disease patients after 48 hrs by time kill analysis; assay type: functional
# Method in brief: (§2)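 The MIC was read by inspecting macrodilution time-kill tubes. Vials held prereduced brucella broth with 5% laked horse blood cells, hemin 5 μg/ml and vitamin K1 1 μg/ml. Final inoculum was 10^6–10^7 CFU/ml, prepared inside the anaerobe chamber. Vials were incubated 48 h at 35°C in a shaking water bath.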
# [3] = tested on: Bacteroides thetaiotaomicron; assay: Antimicrobial activity against beta lactamase-positive Bacteroides thetaiotaomicron isolated from intra-abdominal infection and pelvic inflammatory disease patients after 48 hrs by time kill analysis; assay type: functional; method in brief: as §2
# Fusobacterium nucleatum [4] = assay: Antimicrobial activity against beta lactamase-positive Fusobacterium nucleatum isolated from intra-abdominal infection and pelvic inflammatory disease patients after 48 hrs by time kill analysis; assay type: functional; method in brief: as §2
# Prevotella intermedia = assay: Bactericidal activity against beta lactamase-positive Prevotella intermedia isolated from intra-abdominal infection and pelvic inflammatory disease patients assessed as bacterial killing at 2 times MIC after 48 hrs by time kill analysis; assay type: functional
# Method in brief: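 Anaerobic macrodilution time-kill. Inoculum from brucella blood plates, prepared and diluted in prereduced brucella broth inside the anaerobe chamber. Final 10^6 to 10^7 CFU/ml in prereduced brucella broth with 5% laked horse blood cells, 5 μg/ml hemin and 1 μg/ml vitamin K1. […] Shaken at 35°C for 48 h. Viable counts taken at 6, 12, 24 and 48 h. 99.9% kill taken as bactericidal.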
# [5] = tested on: Parabacteroides distasonis; assay: Antimicrobial activity against beta lactamase-positive Bacteroides distasonis isolated from intra-abdominal infection and pelvic inflammatory disease patients after 48 hrs by agar dilution method; assay type: functional; method in brief: as §1
# Prevotella disiens = assay: Antimicrobial activity against beta lactamase-positive Prevotella disiens isolated from intra-abdominal infection and pelvic inflammatory disease patients after 48 hrs by agar dilution method; assay type: functional; method in brief: as §1
# [6] = tested on: Prevotella melaninogenica; assay: Antimicrobial activity against beta lactamase-positive Prevotella melaninogenica isolated from intra-abdominal infection and pelvic inflammatory disease patients after 48 hrs by agar dilution method; assay type: functional; method in brief: as §1
# Prevotella denticola = assay: Antimicrobial activity against beta lactamase-positive Prevotella denticola isolated from intra-abdominal infection and pelvic inflammatory disease patients after 48 hrs by agar dilution method; assay type: functional; method in brief: as §1
# Prevotella corporis = assay: Antimicrobial activity against beta lactamase-positive Prevotella corporis isolated from intra-abdominal infection and pelvic inflammatory disease patients after 48 hrs by agar dilution method; assay type: functional; method in brief: as §1
# [7] = tested on: Porphyromonas asaccharolytica; assay: Antimicrobial activity against Porphyromonas asaccharolyticus isolated from intra-abdominal infection and pelvic inflammatory disease patients after 48 hrs by agar dilution method; assay type: functional; method in brief: as §1
# Fusobacterium nucleatum [8] = assay: Antimicrobial activity against beta lactamase-positive Fusobacterium nucleatum isolated from intra-abdominal infection and pelvic inflammatory disease patients after 48 hrs by agar dilution method; assay type: functional; method in brief: as §1
# [9] = tested on: Fusobacterium necrophorum; assay: Antimicrobial activity against Fusobacterium necrophorum isolated from intra-abdominal infection and pelvic inflammatory disease patients after 48 hrs by agar dilution method; assay type: functional; method in brief: as §1
# Fusobacterium mortiferum = assay: Antimicrobial activity against beta lactamase-positive Fusobacterium mortiferum isolated from intra-abdominal infection and pelvic inflammatory disease patients after 48 hrs by agar dilution method; assay type: functional; method in brief: as §1
# [10] = tested on: Peptostreptococcus anaerobius; assay: Antimicrobial activity against Peptostreptococcus anaerobius isolated from intra-abdominal infection and pelvic inflammatory disease patients after 48 hrs by agar dilution method; assay type: functional; method in brief: as §1
# Anaerococcus prevotii = assay: Antimicrobial activity against Anaerococcus prevotii isolated from intra-abdominal infection and pelvic inflammatory disease patients after 48 hrs by agar dilution method; assay type: functional; method in brief: as §1
# [11] = tested on: Peptoniphilus asaccharolyticus; assay: Antimicrobial activity against Peptoniphilus asaccharolyticus isolated from intra-abdominal infection and pelvic inflammatory disease patients after 48 hrs by agar dilution method; assay type: functional; method in brief: as §1
# Clostridium perfringens [12] = assay: Antimicrobial activity against Clostridium perfringens isolated from intra-abdominal infection and pelvic inflammatory disease patients after 48 hrs by agar dilution method; assay type: functional
# Method in brief: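 CLSI agar dilution on brucella blood agar supplemented with laked sheep blood, hemin and vitamin K. Inoculum about 1 × 10^5 CFU/spot, applied by Steers replicator. Plates incubated 48 h at 35°C in an anaerobic glove box. MIC is the concentration giving marked growth reduction versus the anaerobic control plate. Standard QC strains included in each run.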
# Clostridioides difficile [13] = assay: Antimicrobial activity against Clostridium difficile isolated from intra-abdominal infection and pelvic inflammatory disease patients after 48 hrs by agar dilution method; assay type: functional; method in brief: as §1
# [Clostridium] innocuum = Antimicrobial activity against Clostridium innocuum isolated from intra-abdominal infection and pelvic inflammatory disease patients after 48 hrs by agar dilution method; assay type: functional; method in brief: as §1
# Thomasclavelia ramosa = assay: Antimicrobial activity against Clostridium ramosum isolated from intra-abdominal infection and pelvic inflammatory disease patients after 48 hrs by agar dilution method; assay type: functional; method in brief: as §1
# [14] = tested on: Paraclostridium bifermentans; assay: Antimicrobial activity against Clostridium bifermentans isolated from intra-abdominal infection and pelvic inflammatory disease patients after 48 hrs by agar dilution method; assay type: functional; method in brief: as §1
# [15] = tested on: Enterocloster clostridioformis; assay: Antimicrobial activity against Clostridium clostridioforme isolated from intra-abdominal infection and pelvic inflammatory disease patients after 48 hrs by agar dilution method; assay type: functional; method in brief: as §1
# Clostridium perfringens [16] = assay: Bactericidal activity against Clostridium perfringens isolated from intra-abdominal infection and pelvic inflammatory disease patients assessed as bacterial killing at 2 times MIC after 48 hrs by time kill analysis; assay type: functional
# Method in brief: (§3)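 Time-kill in prereduced brucella broth with 5% laked horse blood cells, hemin and vitamin K1. […] Viable counts taken at 6, 12, 24 and 48 h, plates incubated 48 h anaerobically. Kill scored as 90%, 99% or 99.9%; 99.9% defines bactericidal.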
# Clostridioides difficile [17] = assay: Bactericidal activity against Clostridium difficile isolated from intra-abdominal infection and pelvic inflammatory disease patients assessed as 99.9% bacterial killing at 2 times MIC after 48 hrs by time kill analysis; assay type: functional, organism-based
# Method in brief: (§4)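 Macrodilution time-kill in prereduced brucella broth with 5% laked horse blood, hemin 5 μg/ml and vitamin K1 1 μg/ml, at final inoculum 10^6–10^7 CFU/ml. […] Viable counts were taken at 6, 12, 24 and 48 h on plates incubated 48 h anaerobically. 99.9% kill was taken as bactericidal.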
# Bacteroides fragilis [18] = assay: Bactericidal activity against beta lactamase-positive Bacteroides fragilis isolated from intra-abdominal infection and pelvic inflammatory disease patients assessed as bacterial killing at MIC after 24 hrs by time kill analysis; assay type: functional; method in brief: as §4
# Clostridium perfringens [19] = assay: Bactericidal activity against Clostridium perfringens isolated from intra-abdominal infection and pelvic inflammatory disease patients assessed as bacterial killing at MIC after 24 hrs by time kill analysis; assay type: functional; method in brief: as §3
# Clostridioides difficile [20] = assay: Bactericidal activity against Clostridium difficile isolated from intra-abdominal infection and pelvic inflammatory disease patients assessed as bacterial killing at MIC after 24 hrs by time kill analysis; assay type: functional; method in brief: as §4
smiles,measurement,setting,value
C[C@@H](O)[C@H]1C(=O)N2C(C(=O)O)=C(S[C@@H]3CN[C@H](C(=O)N(C)C)C3)[C@H](C)[C@H]12 [MEROPENEM],MIC50,Bacteroides fragilis [1],0.125 µg/mL
same,MIC90,Bacteroides fragilis [1],1 µg/mL
same,MIC,Bacteroides fragilis [2],0.125 µg/mL
same,MIC,[3],0.25 µg/mL
same,MIC,Fusobacterium nucleatum [4],0.008 µg/mL
same,Activity,Prevotella intermedia,99%
same,MIC,[5],0.125 µg/mL
same,MIC50,[5],0.125 µg/mL
same,MIC90,[5],0.5 µg/mL
same,MIC,Prevotella disiens,0.03 µg/mL
same,MIC50,Prevotella disiens,0.03 µg/mL
same,MIC90,Prevotella disiens,0.125 µg/mL
same,MIC50,[6],0.06 µg/mL
same,MIC50,Prevotella denticola,0.06 µg/mL
same,MIC90,Prevotella denticola,0.25 µg/mL
same,MIC50,Prevotella corporis,0.03 µg/mL
same,MIC90,Prevotella corporis,0.06 µg/mL
same,MIC,[7],≤ 0.016 µg/mL
same,MIC,Fusobacterium nucleatum [8],≤ 0.016 µg/mL
same,MIC50,Fusobacterium nucleatum [8],≤ 0.016 µg/mL
same,MIC90,Fusobacterium nucleatum [8],0.03 µg/mL
same,MIC,[9],≤ 0.016 µg/mL
same,MIC50,[9],≤ 0.016 µg/mL
same,MIC90,[9],0.125 µg/mL
same,MIC50,Fusobacterium mortiferum,0.125 µg/mL
same,MIC90,Fusobacterium mortiferum,0.5 µg/mL
same,MIC,[10],0.25 µg/mL
same,MIC50,[10],0.25 µg/mL
same,MIC90,[10],2 µg/mL
same,MIC,Anaerococcus prevotii,≤ 0.016 µg/mL
same,MIC,[11],≤ 0.016 µg/mL
same,MIC50,[11],≤ 0.016 µg/mL
same,MIC90,[11],0.03 µg/mL
same,MIC,Clostridium perfringens [12],≤ 0.016 µg/mL
same,MIC50,Clostridium perfringens [12],≤ 0.016 µg/mL
same,MIC90,Clostridium perfringens [12],≤ 0.016 µg/mL
same,MIC50,Clostridioides difficile [13],2 µg/mL
same,MIC90,Clostridioides difficile [13],4 µg/mL
same,MIC50,[Clostridium] innocuum,2 µg/mL
same,MIC50,Thomasclavelia ramosa,1 µg/mL
same,MIC,[14],0.125 µg/mL
same,MIC,[15],1 µg/mL
same,Activity,Clostridium perfringens [16],99%
same,Activity,Clostridioides difficile [17],inactive
same,Activity,Bacteroides fragilis [18],90%
same,Activity,Clostridium perfringens [19],90%
same,Activity,Clostridioides difficile [20],90%
C[C@@H](O)[C@H]1C(=O)N2C(C(=O)O)=C(S[C@@H]3CN[C@H](CNS(N)(=O)=O)C3)[C@H](C)[C@H]12 [DORIPENEM],MIC50,Bacteroides fragilis [1],0.25 µg/mL
same,MIC90,Bacteroides fragilis [1],1 µg/mL
same,MIC,Bacteroides fragilis [2],0.25 µg/mL
same,MIC,[3],0.25 µg/mL
same,MIC,Fusobacterium nucleatum [4],0.016 µg/mL
same,Activity,Prevotella intermedia,99%
same,MIC50,[5],0.5 µg/mL
same,MIC90,[5],1 µg/mL
same,MIC50,Prevotella disiens,0.06 µg/mL
same,MIC90,Prevotella disiens,0.125 µg/mL
same,MIC50,[6],0.03 µg/mL
same,MIC90,[6],0.06 µg/mL
same,MIC50,Prevotella denticola,0.03 µg/mL
same,MIC90,Prevotella denticola,0.125 µg/mL
same,MIC,Prevotella corporis,0.03 µg/mL
same,MIC50,Prevotella corporis,0.03 µg/mL
same,MIC90,Prevotella corporis,0.06 µg/mL
same,MIC,[7],≤ 0.016 µg/mL
same,MIC,Fusobacterium nucleatum [8],≤ 0.016 µg/mL
same,MIC50,Fusobacterium nucleatum [8],≤ 0.016 µg/mL
same,MIC90,Fusobacterium nucleatum [8],0.03 µg/mL
same,MIC,[9],≤ 0.016 µg/mL
same,MIC50,[9],≤ 0.016 µg/mL
same,MIC90,[9],0.25 µg/mL
same,MIC50,Fusobacterium mortiferum,0.25 µg/mL
same,MIC90,Fusobacterium mortiferum,1 µg/mL
same,MIC50,[10],0.25 µg/mL
same,MIC90,[10],2 µg/mL
same,MIC,Anaerococcus prevotii,0.03 µg/mL
same,MIC,[11],≤ 0.016 µg/mL
same,MIC50,[11],≤ 0.016 µg/mL
same,MIC90,[11],0.03 µg/mL
same,MIC50,Clostridium perfringens [12],0.03 µg/mL
same,MIC90,Clostridium perfringens [12],0.03 µg/mL
same,MIC50,Clostridioides difficile [13],2 µg/mL
same,MIC90,Clostridioides difficile [13],4 µg/mL
same,MIC,[Clostridium] innocuum,1 µg/mL
same,MIC50,[Clostridium] innocuum,1 µg/mL
same,MIC,Thomasclavelia ramosa,0.5 µg/mL
same,MIC50,Thomasclavelia ramosa,0.5 µg/mL
same,MIC,[14],0.06 µg/mL
same,MIC,[15],1 µg/mL
same,Activity,Clostridium perfringens [16],99%
same,Activity,Clostridioides difficile [17],inactive
same,Activity,Bacteroides fragilis [18],90%
same,Activity,Clostridium perfringens [19],90%
same,Activity,Clostridioides difficile [20],90%
